TRPC6 act – activates the mouse TRPC6 cation channel; 310,000 tested, 0.13% active; Q61143; AID 2550; HEK293-TRPC6 membrane potential dye fluorescence; hits give high values; B-score at 10 µM;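 active = B-score of the integrated fluorescence ratio above library mean plus 3 SD, and starting fluorescence ratio within library mean plus 5 SD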;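 note: higher score means more depolarization so channel activation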
TRPC6 inh – blocks the mouse TRPC6 cation channel; B-score at 10 µM; Q61143; 310,000 tested, 1.1% active; HEK293-TRPC6, membrane potential dye, ACh-evoked depolarization; hits give low values; AID 2553;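 active = B-score under library mean minus 3 SD, initial fluorescence not abnormally high, positive integrated signal ratio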;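 note: B-score derived from integrated fluorescence ratio over the kinetic read; more negative B-score means stronger inhibition of depolarization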
TRPC4 agonist – activators of mouse TRPC4 channel. AID 2237. HEK293 TRPC4beta/mu-opioid, Fluo4 calcium fluorescence; hits give high values. 310,000 tested, 0.49% active. Q9QUQ5. B-score at 10 µM;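 active = B-score above 5 SD of library B-scores, and initial fluorescence ratio not above library mean plus 5 SD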;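 note: positive B-score marks a calcium rise read as TRPC4 activation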
Target sequence (Q9QUQ5 whole entry, looked up): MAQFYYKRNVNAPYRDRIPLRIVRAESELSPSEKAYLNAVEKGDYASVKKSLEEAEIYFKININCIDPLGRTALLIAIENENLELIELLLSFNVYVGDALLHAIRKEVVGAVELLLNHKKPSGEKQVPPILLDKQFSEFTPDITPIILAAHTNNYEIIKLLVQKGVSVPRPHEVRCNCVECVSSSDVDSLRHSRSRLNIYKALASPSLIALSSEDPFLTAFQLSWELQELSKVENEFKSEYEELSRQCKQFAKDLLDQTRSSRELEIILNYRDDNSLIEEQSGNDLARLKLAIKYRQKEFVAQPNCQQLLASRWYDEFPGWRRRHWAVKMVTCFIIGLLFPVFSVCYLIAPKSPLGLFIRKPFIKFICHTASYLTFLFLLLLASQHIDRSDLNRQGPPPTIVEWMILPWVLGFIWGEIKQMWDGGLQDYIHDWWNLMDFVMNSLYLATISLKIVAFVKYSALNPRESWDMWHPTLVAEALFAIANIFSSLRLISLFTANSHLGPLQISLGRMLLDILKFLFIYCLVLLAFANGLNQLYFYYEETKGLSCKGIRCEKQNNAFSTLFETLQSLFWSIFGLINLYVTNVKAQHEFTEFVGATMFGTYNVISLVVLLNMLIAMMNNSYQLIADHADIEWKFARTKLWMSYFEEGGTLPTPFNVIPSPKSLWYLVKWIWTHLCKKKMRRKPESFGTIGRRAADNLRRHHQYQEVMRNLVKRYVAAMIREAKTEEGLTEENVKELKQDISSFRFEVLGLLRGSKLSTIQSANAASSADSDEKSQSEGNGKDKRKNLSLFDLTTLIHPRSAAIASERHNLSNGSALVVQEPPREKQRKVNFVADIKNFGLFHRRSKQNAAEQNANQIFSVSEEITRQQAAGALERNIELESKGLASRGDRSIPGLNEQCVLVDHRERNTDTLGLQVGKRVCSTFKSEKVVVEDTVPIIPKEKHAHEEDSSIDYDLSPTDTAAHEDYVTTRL
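System – HEK293 cells stably co-expressing mouse TRPC4beta and mu-opioid receptor · Signal – Fluo4 calcium-sensitive dye fluorescence, kinetic, 1 Hz baseline · Benchmarks – buffer (low) and maximal DAMGO (high) · Read-out – B score of integrated fluorescence ratio per well · Incubation – dye loading 45 min room temperature, 110 s kinetic read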
TRPC4 block – blocks the mouse TRPC4 cation channel; Q9QUQ5; HEK293 TRPC4beta/mu-opioid, DAMGO-evoked Fluo4 calcium flux; hits give low values; B-score at 10 µM; 300,000 tested, 0.39% active; AID 2247;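 active = B-score over 3 SD under the library average, no early fluorescence shift, positive overall ratio signal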
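Assay system: TRPC4beta/mu-opioid receptor HEK293 cell line; compound dosing: single concentration per test compound; detection: Fluo4 Ca2+ flux fluorescence; evaluation: per-well B score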
Kir21 block – Kir2.1 (mouse) channel inhibition; P35561; HEK293-Kir2.1, FluxOR thallium flux fluorescence; hits give low values; B-score at 10 µM; 310,000 tested, 0.85% active; AID 1672;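 active = fluorescence ratio B-score at or below minus 3 SD of library scores, with starting-brightness B-score within 2 SD, cut at about -4.2 in these data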;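 note: channel flux triggered by added potassium and thallium sulfate stimulus; B-score of peak minus minimum fluorescence over baseline after thallium stimulus; more negative B-score means stronger Kir2.1 block with less thallium influx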
TRPC4 potent – allosterically enhances the mouse TRPC4 cation channel. 310,000 tested, 0.42% active. AID 2227. Q9QUQ5. B-score at 10 µM. HEK293 TRPC4beta/mu-opioid, DAMGO EC20, Fluo-4 Ca2+ flux; hits give high values;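 active = B-score of calcium response area above 5 SD of library B-scores, with initial fluorescence ratio within 5 SD of library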
A number is an active result. Rows were chosen to be rich in hits. Some 3% of all compounds tested hit in one or more screens of this group.

What do the screens show for `CC(C)c1nc(SCc2ccccn2)c2c(=O)n(C)c(=O)n(C)c2n1`?
TRPC6 act: inactive; TRPC6 inh: inactive; TRPC4 agonist: 52; TRPC4 block: inactive; Kir21 block: inactive; TRPC4 potent: inactive

Results for O=c1c2ccccc2nc(SCc2ccccc2)n1CC1CCCO1 (stereo unspecified) ?
TRPC6 act: inactive; TRPC6 inh: inactive; TRPC4 agonist: inactive; TRPC4 block: -7; Kir21 block: inactive; TRPC4 potent: inactive

How did CCCCOc1ccccc1C(=O)N(Cc1ccco1)C1CCS(=O)(=O)C1 (stereo unspecified) do in these assays?
TRPC6 act: inactive; TRPC6 inh: inactive; TRPC4 agonist: inactive; TRPC4 block: inactive; Kir21 block: inactive; TRPC4 potent: inactive

How did COc1ccccc1C(=O)NCCC(=O)N1CC=C(c2ccccc2)CC1 do in these assays?
TRPC6 act: inactive; TRPC6 inh: inactive; TRPC4 agonist: inactive; TRPC4 block: inactive; Kir21 block: -4.5; TRPC4 potent: inactive

What do the screens show for `CCC(C)(C)C(=O)O[C@H]1C[C@@H](C)C=C2C=C[C@H](C)[C@H](CC[C@@H]3C[C@@H](O)CC(=O)O3)[C@H]21`?
TRPC6 act: inactive; TRPC6 inh: inactive; TRPC4 agonist: inactive; TRPC4 block: inactive; Kir21 block: inactive; TRPC4 potent: inactive

What do the screens show for `CCCCn1c(SCC(=O)OCC)nc2c(sc(=S)n2-c2ccccc2OC)c1=O`?
TRPC6 act: inactive; TRPC6 inh: inactive; TRPC4 agonist: inactive; TRPC4 block: -6; Kir21 block: inactive; TRPC4 potent: inactive

Results for CC1C(=O)Nc2ccccc2N1C(=O)c1ccc(F)cc1 (stereo unspecified) ?
TRPC6 act: inactive; TRPC6 inh: inactive; TRPC4 agonist: inactive; TRPC4 block: inactive; Kir21 block: inactive; TRPC4 potent: inactive

Results for OC1(c2ccc(F)cc2)CCN(Cc2cccnc2)CC1 ?
TRPC6 act: inactive; TRPC6 inh: inactive; TRPC4 agonist: inactive; TRPC4 block: inactive; Kir21 block: inactive; TRPC4 potent: inactive

Results for CC(C)n1c(SCc2cc(=O)[nH]c3ccccc23)nc2c1c(=O)n(C)c(=O)n2C ?
TRPC6 act: inactive; TRPC6 inh: inactive; TRPC4 agonist: inactive; TRPC4 block: inactive; Kir21 block: inactive; TRPC4 potent: inactive

Results for Cc1coc2c(C)c3oc(=O)c(CCC(=O)N4CCC(C(=O)NCCCC(=O)O)(c5ccccc5)CC4)c(C)c3cc12 ?
TRPC6 act: inactive; TRPC6 inh: inactive; TRPC4 agonist: inactive; TRPC4 block: inactive; Kir21 block: inactive; TRPC4 potent: inactive

Results for CCCCOc1ccc(C(=O)NCC(=O)NCC(c2ccc(F)cc2)N2CCOCC2)cc1 (stereo unspecified) ?
TRPC6 act: inactive; TRPC6 inh: inactive; TRPC4 agonist: inactive; TRPC4 block: inactive; Kir21 block: inactive; TRPC4 potent: inactive

How did COc1ccc(C(=O)NC(=S)NNC(=O)Cc2cccs2)cc1 do in these assays?
TRPC6 act: inactive; TRPC6 inh: inactive; TRPC4 agonist: 49; TRPC4 block: inactive; Kir21 block: inactive; TRPC4 potent: inactive

Results for CSCCC(NS(=O)(=O)c1ccc2c(c1)c(=O)n(C)c(=O)n2C)C(=O)NC1CCN(Cc2ccccc2)CC1 (stereo unspecified) ?
TRPC6 act: inactive; TRPC6 inh: inactive; TRPC4 agonist: 90; TRPC4 block: inactive; Kir21 block: inactive; TRPC4 potent: inactive

What do the screens show for `O=C(C1CCCN(Cc2ccccc2)C1)N1CCc2ccccc2C1` (stereo unspecified)?
TRPC6 act: inactive; TRPC6 inh: inactive; TRPC4 agonist: 160; TRPC4 block: inactive; Kir21 block: inactive; TRPC4 potent: inactive

What do the screens show for `CN(C)CC/C=C1\c2cc(Cl)ccc2Sc2cc(F)c(F)cc21`?
TRPC6 act: inactive; TRPC6 inh: -5.54; TRPC4 agonist: inactive; TRPC4 block: inactive; Kir21 block: -4.22; TRPC4 potent: inactive

What do the screens show for `Cc1ccc(NC(=S)NC2CC3CCCC(C2)N3Cc2cccs2)cc1` (stereo unspecified)?
TRPC6 act: inactive; TRPC6 inh: inactive; TRPC4 agonist: 48; TRPC4 block: inactive; Kir21 block: inactive; TRPC4 potent: inactive

How did CCCCc1ncc(CN2CCC(n3nccc3NC(=O)c3ccccc3OC)CC2)[nH]1 do in these assays?
TRPC6 act: inactive; TRPC6 inh: inactive; TRPC4 agonist: inactive; TRPC4 block: inactive; Kir21 block: inactive; TRPC4 potent: inactive

How did COC(=O)c1cnc(Oc2ccc(NC(=O)NC(=O)c3c(F)cccc3Cl)cc2)cc1C(F)(F)F do in these assays?
TRPC6 act: inactive; TRPC6 inh: inactive; TRPC4 agonist: inactive; TRPC4 block: inactive; Kir21 block: inactive; TRPC4 potent: inactive

Results for COc1cccc(NC(=S)NN2C(C)CCCC2C)c1 (stereo unspecified) ?
TRPC6 act: inactive; TRPC6 inh: inactive; TRPC4 agonist: inactive; TRPC4 block: inactive; Kir21 block: inactive; TRPC4 potent: 11

What do the screens show for `Cc1ccc(C)c(COc2coc(CN3CCN(C(=O)c4ccco4)CC3)cc2=O)c1`?
TRPC6 act: inactive; TRPC6 inh: inactive; TRPC4 agonist: inactive; TRPC4 block: inactive; Kir21 block: inactive; TRPC4 potent: inactive

What do the screens show for `CCC(C)c1c(O)nc(SCC(=O)N2CCCCCC2)[nH]c1=O` (stereo unspecified)?
TRPC6 act: inactive; TRPC6 inh: inactive; TRPC4 agonist: inactive; TRPC4 block: inactive; Kir21 block: inactive; TRPC4 potent: inactive

Results for CC(C)Sc1nc2c(c(=O)[nH]c(=O)n2C)n1Cc1ccc(Cl)cc1 ?
TRPC6 act: inactive; TRPC6 inh: inactive; TRPC4 agonist: inactive; TRPC4 block: inactive; Kir21 block: inactive; TRPC4 potent: inactive

What do the screens show for `COc1ccc(OCCN(C)Cc2c(O)ccc3ccccc23)cc1`?
TRPC6 act: inactive; TRPC6 inh: inactive; TRPC4 agonist: inactive; TRPC4 block: inactive; Kir21 block: inactive; TRPC4 potent: 18

How did CN(C)CCCNC(=O)c1ccc(-c2nc(-c3ccc(Cl)cc3)cs2)cc1 do in these assays?
TRPC6 act: inactive; TRPC6 inh: inactive; TRPC4 agonist: inactive; TRPC4 block: inactive; Kir21 block: -4.7; TRPC4 potent: inactive

What do the screens show for `CCCc1nc2ccccc2n1CCc1ccccc1`?
TRPC6 act: inactive; TRPC6 inh: inactive; TRPC4 agonist: inactive; TRPC4 block: inactive; Kir21 block: -6.33; TRPC4 potent: inactive

How did Cc1ccc(CNc2ncc(-c3ccc4c(c3)OCO4)n2C)cc1 do in these assays?
TRPC6 act: inactive; TRPC6 inh: inactive; TRPC4 agonist: inactive; TRPC4 block: inactive; Kir21 block: -10; TRPC4 potent: inactive

How did CCOC(=O)CSc1nnc(-c2ccco2)n1-c1ccccc1 do in these assays?
TRPC6 act: inactive; TRPC6 inh: inactive; TRPC4 agonist: inactive; TRPC4 block: inactive; Kir21 block: inactive; TRPC4 potent: inactive

Results for COc1cccc(-n2ccnc2SCC(=O)Nc2ccccc2)c1 ?
TRPC6 act: inactive; TRPC6 inh: inactive; TRPC4 agonist: inactive; TRPC4 block: inactive; Kir21 block: -4.9; TRPC4 potent: inactive

Source: PubChem BioAssay
